The values below come from ChEMBL document CHEMBL4622973, “Discovery of Potent Small-Molecule SIRT6 Activators: Structure-Activity Relationship and Anti-Pancreatic Ductal Adenocarcinoma Activity” (J Med Chem, 2020).

Molecules are shown by their SMILES. Active and inactive are the calls of the source. The calls are words filed in the database; no cut-off is given here.

Data set [1] is filed under the species Homo sapiens. As to the kind of experiment: Selectivity index, ratio of IC50 for SIRT1 (unknown origin) to EC1.5 for N-terminal his-tagged human SIRT6 expressed in Escherichia coli M15 [pREP4].
Data set [2] concerns the target T1, NAD-dependent protein deacylase sirtuin-6 (Homo sapiens, UniProt Q8N6T7). Nature of the data set: Binding affinity to N-terminal his-tagged human SIRT6 expressed in Escherichia coli M15 [pREP4] assessed as change in melting temperature at 20 uM by SYPRO orange dye based DSF assay.
The test system of another data set is Bel-7402. Nature of the data set: Antiproliferative activity against human Bel7402 cells assessed as reduction in cell viability incubated for 72 hrs by MTT assay. The data set is classed as functional, cell-based.
Data set [3] is filed under the species Homo sapiens. As to the kind of experiment: Antiproliferative activity against human OCUT-2C cells assessed as reduction in cell viability incubated for 72 hrs by MTT assay. The data set is classed as functional, cell-based.
A further data set concerns NCI-H526. Nature of the data set: Antiproliferative activity against human NCI-H526 cells assessed as reduction in cell viability incubated for 72 hrs by MTT assay. Type of data set: functional, cell-based.
The next data set concerns NCI-H1975. As to the kind of experiment: Antiproliferative activity against human NCI-H1975 cells assessed as reduction in cell viability incubated for 72 hrs by MTT assay. Type of data set: functional, cell-based.
Data set [4] relates to BXPC-3. As to the kind of experiment: Inhibition of colony formation in human BxPC3 cells incubated for 9 to 18 days by crystal violet staining based assay. Type of data set: functional, cell-based. In a few lines: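 Cells are seeded per well at the line-specific density: BXPC-3 750, PANC-1 500, AsPC-1 2200, MIAPaCa-2 500. Compound at several concentrations is added after 24 h. Incubation runs 9–18 days (BXPC-3 18 days, PANC-1 14 days). Cells are then fixed with 4% paraformaldehyde and stained with crystal violet, and colonies of more than 50 cells are counted.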

Data set [5] concerns BXPC-3. Nature of the data set: Antiproliferative activity against human BxPC3 cells at 3.3 to 10 uM incubated for 24 hrs by EdU incorporation assay. Type of data set: functional, cell-based. In a few lines: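 Cells seeded per well at 8000 (BXPC-3) or 4600 (PANC-1), then treated with a concentration series for 24 h. EdU incorporation detected with an EdU-Apollo kit, with Hoechst counterstain. EdU-positive cells counted by high-content imaging across 10 fields.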

Data set [6] concerns BXPC-3. Nature of the data set: Induction of cell cycle arrest in human BxPC3 cells assessed as increase in accumulation at G2 phase incubated for 48 hrs by propidium iodide staining based flow cytometry. The data set is classed as functional. An outline of the steps:
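PANC-1 and BXPC-3 cells in 6-well plates treated with a concentration series for 48 h. Stained with 50 µg/mL propidium iodide for 30 min in the dark. DNA content analysed by flow cytometry for cell-cycle phase distribution.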

Data set [7] concerns BXPC-3. As to the kind of experiment: Induction of apoptosis in human BxPC3 cells incubated for 48 hrs by propidium iodide and Annexin V-FITC staining based flow cytometry. The data set is classed as functional, cell-based. An outline of the steps: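 PANC-1 and BXPC-3 cells seeded in 6-well plates and treated with a concentration series for 48 h. Stained with Annexin V-FITC and propidium iodide for 10 min in the dark. Annexin V+ populations measured by flow cytometry.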

For another data set, the system named is PANC-1. As to the kind of experiment: Inhibition of cell migration of human PANC1 cells at 10 umol/L incubated for 24 hrs by inverted microscopy relative to control. The data set is classed as functional. Particulars: PANC-1, 24 h. An outline of the steps:
(§1)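 PDAC cells are grown to a confluent monolayer at 37 °C in 5% CO2. The monolayer is scratched with a 200 μL pipette tip to make a gap of constant width, then washed with PBS. Cells are exposed to a range of compound concentrations. They are imaged by inverted microscope after 24 h. Migrated cells are counted by hand, and inhibition is expressed relative to untreated wells (100%).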

The next data set concerns ASPC1. As to the kind of experiment: Inhibition of cell migration of human AsPC1 cells at 10 umol/L incubated for 24 hrs by inverted microscopy relative to control. Type of data set: functional. The following applies: ASPC1, 24 h. In a few lines: as §1
The target of data set [8] is T1, NAD-dependent protein deacylase sirtuin-6. As to the kind of experiment: Binding affinity to SIRT6 in human PANC1 cells assessed as protection of SIRT6 protein from temperature-dependent degradation at 25 uM incubated for 72 hrs by CETSA. Type of data set: cell-based. The following applies: PANC-1. An outline of the steps:
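Cells treated with compound (25 μM) or DMSO for 72 h, washed, resuspended in PBS with protease inhibitor cocktail, split into aliquots heated 3 min at a temperature gradient. Lysed by three freeze–thaw cycles, centrifuged at 4 °C for 15 min; soluble SIRT6 in supernatant detected by western blot. Triplicate.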

For data set [9] the target is unchanged. Nature of the data set: […] in human BxPC3 cells assessed as reduction in H3K9ac levels incubated for 72 hrs by Western blot analysis. The data set is classed as cell-based. Particulars: BXPC-3. An outline of the steps:
(§2)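 Cells incubated 72 h with various compound concentrations; whole-cell RIPA lysates with protease inhibitors, BCA-normalised, separated on 12% SDS-PAGE, transferred to PVDF, blocked in 5% milk or BSA. Probed 10 h at 4 °C with antibodies to SIRT6, acetyl-H3K9/K18/K56, total H3, Lin28b, Myc, IGF2BP3, β-actin; HRP secondary, chemiluminescent detection.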

Data set [10] shares this target. Nature of the data set: […] in human PANC1 cells assessed as reduction in H3K18ac levels incubated for 72 hrs by Western blot analysis. The data set is classed as cell-based. The following applies: PANC-1. An outline of the steps:
as §2

Data set [11] has the same target. Nature of the data set: […] in human PANC1 cells assessed as reduction in Lin28b expression levels at 25 uM incubated for 72 hrs by Western blot analysis. Particulars: PANC-1. Type of data set: cell-based. An outline of the steps: as §2
Data set [12] has the same target. As to the kind of experiment: […] in human BxPC3 cells assessed as reduction in Lin28b expression levels at 25 uM incubated for 72 hrs by Western blot analysis. Type of data set: cell-based. The following applies: BXPC-3. In a few lines:
as §2

Data set [13] shares this target. As to the kind of experiment: […] in human BxPC3 cells assessed as reduction in IGF2BP3 expression levels at 25 uM incubated for 72 hrs by Western blot analysis. Type of data set: cell-based. The following applies: BXPC-3. An outline of the steps: as §2
Data set [14] shares this target. Nature of the data set: In-vivo activation of SIRT6 in BALB/c nude mouse xenografted with human PANC1 cells assessed as reduction in Lin28b expression at 150 mg/kg/day, po for 30 days by IHC analysis. Type of data set: functional, organism-based. The following applies: PANC-1. In a few lines: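 Female BALB/c nude mice (6–8 weeks) bearing subcutaneous PANC-1 xenografts (5×10⁶–1×10⁷ cells, right flank), randomised at 130–150 mm³ tumours; oral dosing daily for 30 days versus vehicle (n=6). Tumour tissue stained by immunohistochemistry.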

The nature of data set [15]: AUC (0 to t) in Sprague-Dawley rat at 10 mg/kg, po after 0.083 to 24 hrs by LC-MS/MS analysis. Type of data set: ADME, organism-based. The following applies: in vivo. An outline of the steps:
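Male Sprague-Dawley rats, 6-8 weeks old. Dosing solution of 10 (PO) or 2 (IV) mg/mL in 5% DMSO, 10% Solutol and 85% saline, pH 7. Blood taken by cardiac puncture at 0.083–24 h (PO) or 0.25–24 h (IV). Plasma levels measured by LC-MS/MS. Values are mean ± SD, n = 3.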

A short description of data set [16]: Tmax in Sprague-Dawley rat at 2 mg/kg, iv after 0.25 to 24 hrs by LC-MS/MS analysis. The following applies: in vivo. The data set is classed as ADME, organism-based. In a few lines:
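Male Sprague-Dawley rats, 6–8 weeks old, received a single dose of 10 mg/kg p.o. or 2 mg/kg i.v. The vehicle was 5% DMSO, 10% Solutol and 85% saline at pH 7. Blood was taken by cardiac puncture at 0.083–24 h (p.o.) or 0.25–24 h (i.v.), and plasma was measured by LC-MS/MS. Values are mean ± SD, n = 3.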

The target of a further data set is Histone deacetylase 11 (Homo sapiens, UniProt Q96DB2). As to the kind of experiment: Inhibition of HDAC11 (unknown origin) by FDL assay. In a few lines:
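Selectivity testing by FDL assay at concentrations up to 200 µM. SIRT1-2 assays run by an outside contract provider. Values reported as IC50.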

T1 sequence (Q8N6T7 whole entry): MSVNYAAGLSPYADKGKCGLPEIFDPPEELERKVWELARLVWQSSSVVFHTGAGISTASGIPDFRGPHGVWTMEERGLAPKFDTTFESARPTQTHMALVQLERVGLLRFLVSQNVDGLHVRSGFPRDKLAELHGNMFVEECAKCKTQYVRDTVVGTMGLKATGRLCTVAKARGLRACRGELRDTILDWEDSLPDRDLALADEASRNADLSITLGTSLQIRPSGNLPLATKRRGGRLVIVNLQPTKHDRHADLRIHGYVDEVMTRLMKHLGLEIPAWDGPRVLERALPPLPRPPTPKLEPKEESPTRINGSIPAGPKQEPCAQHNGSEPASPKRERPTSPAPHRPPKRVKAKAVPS
Sequence of Histone deacetylase 11 (Q96DB2 whole entry): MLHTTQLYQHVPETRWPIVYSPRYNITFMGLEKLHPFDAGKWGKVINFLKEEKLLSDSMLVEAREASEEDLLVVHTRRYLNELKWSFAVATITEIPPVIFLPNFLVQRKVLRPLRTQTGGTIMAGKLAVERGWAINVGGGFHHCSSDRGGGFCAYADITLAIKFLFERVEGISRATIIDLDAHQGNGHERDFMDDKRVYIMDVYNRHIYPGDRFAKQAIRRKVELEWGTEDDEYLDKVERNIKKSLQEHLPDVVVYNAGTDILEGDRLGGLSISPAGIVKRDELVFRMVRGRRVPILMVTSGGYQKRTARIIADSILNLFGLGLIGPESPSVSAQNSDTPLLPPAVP

With `O=C(NC(c1ccccc1)c1ccccc1)c1cc(-c2cc3ccccc3o2)nc2ccccc12`, the Ratio in the data set filed under Homo sapiens [1] came to 300. For the same molecule, the ΔTm in data set [2] was 1.01 °C. In addition, the result (with Bel-7402; in the data set listed under Homo sapiens [3]; with NCI-H526; in the data set on NCI-H1975; in the data set with BXPC-3 [5]; in data set [8]) was Active. For the same molecule, the outcome in data set [14] was Active. For the same molecule, the inhibition result (in the data set on BXPC-3 [4]; in data set [9]; in data set [10]) was “Dose-dependent effect” throughout. Besides, the Activity result with BXPC-3 [6] and with BXPC-3 [7] was “Dose-dependent effect” in each case. For the same molecule, the inhibition at 10 µM with PANC-1 turned out to be 87.8%; with ASPC1, 55.4%. Moreover, the inhibition entry in data set [11], in data set [12] and in data set [13] was “Active” each time. The molecule also came in with an AUCt in [15] of 704.67 ng·mL·h. Moreover, the Tmax in data set [16] worked out at 4.8 min. On Histone deacetylase 11, this molecule yielded a half-inhibitory concentration (IC50) of over 200 µM.
